High-throughput results as filed in PubChem BioAssay.
This is a sample that favours compounds with a hit; in the whole collection about 3.5% have one here.
MrgX1 agonist – activates human MrgX1 receptor signaling. actives 0.44% (n = 310,000). MrgX1-HEK293 cells, Fluo-4 calcium fluorescence, agonist mode; active compounds read high. B-score at 10 µM. AID 588627;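 active = calcium response B-score plate-corrected fluorescence ratio at least 3 library SD, with starting fluorescence B-score inside 5 SD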
Target sequence (Q96LB2 whole entry, looked up): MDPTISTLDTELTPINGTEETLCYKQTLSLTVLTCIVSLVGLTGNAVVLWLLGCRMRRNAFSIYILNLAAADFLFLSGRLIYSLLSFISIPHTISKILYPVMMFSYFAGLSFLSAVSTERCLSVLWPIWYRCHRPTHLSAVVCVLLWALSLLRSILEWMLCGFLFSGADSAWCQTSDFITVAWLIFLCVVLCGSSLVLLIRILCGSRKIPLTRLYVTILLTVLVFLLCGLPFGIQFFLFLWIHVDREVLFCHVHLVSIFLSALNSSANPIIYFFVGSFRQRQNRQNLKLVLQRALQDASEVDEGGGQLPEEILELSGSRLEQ
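Material: MrgX1-expressing HEK293 cells; input: 15,000 cells per well; doses: test compound given as first of three sequential additions; schedule: overnight plating before 1 h dye loading; technique: Fluo-4 NW calcium-flux fluorescence, kinetic read; evaluation: baseline-normalised fluorescence change ratio, B-scored; control set: plate-wise positive and negative controls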
MrgX1 antagonist – antagonists of human MrgX1 receptor | B-score at 10 µM | AID 588676 | actives 1.3% (n = 310,000) | Q96LB2 | MRGX1-HEK293 calcium flux, Fluo-4, BAM8-22 antagonism; active compounds read low;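 active = calcium-response B-score plate-corrected more than 3 library SD below zero, starting fluorescence within 5 deviations, no agonist response on first addition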;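 note: peak minus trough fluorescence over baseline after final BAM8-22 challenge near maximal dose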
RGS4 inh – inhibitors of human RGS4; HEK293 M3R/RGS4 inducible, Fluo-4 calcium flux; active compounds read high; triggered by carbachol at its EC20; B-score at 10 µM; actives 0.45% (n = 310,000);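 active = B-score, a plate-corrected calcium signal, over three deviations above library mean, with baseline fluorescence within five deviations of library mean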;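 note: RGS4 expression induced by doxycycline in cells with stable M3 receptor; B-score is computed from the integrated fluorescence ratio over baseline after carbachol; higher B-score means a larger calcium signal and so more RGS4 inhibition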
Target sequence (P49798 whole entry, looked up): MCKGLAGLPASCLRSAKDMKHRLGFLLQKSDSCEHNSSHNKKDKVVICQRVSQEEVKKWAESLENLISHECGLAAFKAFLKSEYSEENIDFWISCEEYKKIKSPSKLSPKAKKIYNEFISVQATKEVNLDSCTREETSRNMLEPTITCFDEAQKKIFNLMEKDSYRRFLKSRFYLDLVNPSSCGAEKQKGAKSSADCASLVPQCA
RGS4 act – potentiators or activators of RGS4; HEK293 M3R/inducible RGS4, carbachol calcium flux Fluo4; active compounds read low; B-score at 10 µM; actives 0.92% (n = 310,000); AID 463111;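 active = B-score of the integrated calcium signal more than 4 SD below the library mean, with starting fluorescence not abnormally high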;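 note: negative B-score means reduced calcium response which marks RGS4 activation or potentiation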
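Test system: HEK293 cells with stable M3R and inducible RGS4; also added: carbachol at ECmax as muscarinic agonist stimulus; schedule: dye loading 30 min 37 °C, buffer rest 30 min RT; technique: kinetic calcium fluorescence imaging with Fluo4-AM dye, 2 µM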
MrgX1 allo act – allosterically activates human MrgX1 receptor signaling. Q96LB2. MrgX1-HEK293, Fluo-4 calcium flux, FDSS; active compounds read high. B-score at 10 µM. actives 0.63% (n = 310,000). AID 588675;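 active = plate-corrected calcium response at least 3 library SD above typical, normal starting fluorescence, not activating the receptor alone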;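 note: compound read alongside a low EC10 to EC30 dose of BAM8-22 agonist; peak minus trough fluorescence over baseline measured at the second addition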
RGS4 act valid – confirmation of RGS4 activators. HEK293 M3R/RGS4 inducible, carbachol calcium flux Fluo4. inhibition, % at 10 µM. shares compounds with RGS4 act. actives 89% (n = 1,100). AID 602282;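 active = inhibition above 3 SD of the buffer control wells, cut at about 41% in these data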;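 note: signal is the integrated peak-minus-minimum Fluo4 fluorescence over baseline ratio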
RGS4 act ctr – RGS4 activator counter-screen hit in non-induced cells | shares compounds with RGS4 act | HEK293 M3R non-induced RGS4, Fluo4 calcium flux; after carbachol challenge at its EC90 | inhibition, % at 10 µM | actives 82% (n = 1,100);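 active = inhibition exceeding 3 SD of buffer-only control wells, cut at about 26% in these data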;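 note: percent drop in integrated peak-minus-baseline over baseline Fluo4 ratio after carbachol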
RGS4 inh valid – validation of RGS4 inhibitors; shares compounds with RGS4 inh; HEK293 M3R/RGS4, carbachol calcium Fluo-4 fluorescence; carbachol added at its EC20; 0 = buffer wells, 100 = carbachol control; calcium response, % at 10 µM; actives 65% (n = 1,700);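 active = duplicate-averaged calcium response above the buffer-only control mean plus 5 SD of those controls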;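 note: integrated fluorescence ratio F max minus min over baseline F0; higher response in RGS4-induced cells means RGS4 inhibition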
M3R Ca ctr – counter-screen for RGS4 inhibitors: effect in non-induced cells; shares compounds with RGS4 inh; HEK293 M3R non-induced, carbachol calcium Fluo-4; submaximal (EC20) carbachol stimulus; buffer wells 0%, carbachol control wells 100%; actives 20% (n = 1,900); activity (percent), % at 10 µM; call rule not given here;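 note: RGS4 induction absent so cells express M3R without RGS4; higher means more calcium signal and flags a non-specific hit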
RGS4 inh ctr2 – signal in non-induced cells without carbachol, RGS4 inhibitor counter-screen | shares compounds with RGS4 inh | HEK293 M3R/RGS4 non-induced, Fluo-4 calcium, no carbachol; normalised: buffer wells 0%, carbachol wells 100% | calcium response (agonist-mode artifact), % at 10 µM | actives 22% (n = 1,900);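 active = duplicate-averaged calcium rise in uninduced cells above buffer wells' mean plus 5 SD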
MrgX1 ag confirm – human MrgX1 agonism, re-confirmation screen | shares compounds with MrgX1 agonist | MrgX1-HEK293, Fluo-4 calcium fluorescence, FDSS | activation, % at 10 µM | actives 78% (n = 600);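 active = calcium signal rise, corrected for plate position, at least 3 library SD high, with starting brightness within 5 such deviations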
MrgX1 allo conf – human MrgX1 positive allosteric modulation, re-confirmation; shares compounds with MrgX1 allo act; MrgX1-HEK293, Fluo-4 calcium fluorescence, FDSS; activation (ratio percentage), % at 10 µM; actives 13% (n = 1,200);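 active = ratio at least 3 SD above the weak peptide control, stable starting fluorescence, no direct agonism earlier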;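 note: compound followed by low BAM8-22 agonist challenge near EC20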
MrgX1 antag conf – reconfirmed antagonist of human MrgX1 receptor signaling; shares compounds with MrgX1 antagonist; MrgX1-HEK293, BAM8-22 calcium flux, Fluo-4; active compounds read low; remaining BAM8-22 calcium response % of control (active compounds read low), % at 10 µM; actives 19% (n = 2,300);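 active = remaining agonist calcium response no higher than 100% minus 3 SD of agonist-only control wells, with starting fluorescence near control levels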;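 note: agonist BAM8-22 given at a near maximal EC90 to ECmax level; peak minus minimum fluorescence divided by baseline after agonist addition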
HEK293 Ca flux – activity in parental HEK293 cells lacking MrgX1 | shares compounds with MrgX1 antagonist | Fluo-4 calcium fluorescence, FDSS | fluorescence ratio F(max-min)/F0 at 10 µM | actives 2% (n = 4,000) | AID 624111;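 active = duplicate-averaged calcium fluorescence ratio at least three times the standard deviation of buffer wells, a nonspecific response in parental cells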
HEK293 Ca counter – counter-screen for MrgX1 allosteric activators: effect in parental HEK293 cells; shares compounds with MrgX1 antagonist; AID 624114; parental HEK293 calcium flux, Fluo-4 fluorescence ratio; active compounds read high; fluorescence ratio F(max-min)/F0 at 10 µM; actives 0.4% (n = 4,000);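 active = calcium fluorescence ratio, averaged over duplicates, at least 3 SD of the buffer-well ratio, meaning a nonspecific response in receptor-free cells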;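 note: untransfected parental HEK293 lacking MrgX1 used as counterscreen for MrgX1 allosteric activators; fluorescence change taken during the second addition on a kinetic imager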
HEK293 Ca cntr2 – MrgX1 activator counter-screen hit in parental HEK293 cells | AID 624115 | actives 8.7% (n = 4,000) | shares compounds with MrgX1 antagonist | fluorescence ratio F(max-min)/F0 at 10 µM | Fluo-4 calcium fluorescence (FDSS); active compounds read high;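 active = calcium fluorescence ratio at least three times the spread of buffer wells, meaning a non-specific response in parental cells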
Starred values were filed as active, the others as inactive; i = inactive; x = no result given.

SMILES	MrgX1 agonist	MrgX1 antagonist	RGS4 inh	RGS4 act	MrgX1 allo act	RGS4 act valid	RGS4 act ctr	HEK293 Ca flux	HEK293 Ca counter	HEK293 Ca cntr2	others
Cc1ccccc1C(=O)Oc1cc(N)n(S(C)(=O)=O)n1	i	i	i	i	i	x	x	x	x	x
COc1cccc(N2CCN(C(=O)CCCCCNc3nc(=S)[nH]c4ccccc34)CC2)c1	i	i	i	i	i	x	x	x	x	x
CC1=CC(=O)C(C(C)C)=CC1=NC(=O)c1ccc(C)cc1	i	i	i	i	i	x	x	x	x	x
CCc1cccc(CC)c1NC(=S)NCCc1c(C)[nH]c2ccc(C)cc12	i	i	i	i	i	x	x	x	x	x	M3R Ca ctr=i;RGS4 inh ctr2=i
CCN(CC)CCOC(=O)c1c(C)oc2ccc(OC)cc12	i	-5.2*	i	-7.8*	i	67*	84*	i	i	i	MrgX1 antag conf=i
Cc1nc(Sc2ccccc2)c(C#N)cc1-c1ccccc1	i	i	i	-10*	6.8*	94*	63*	i	i	i	MrgX1 allo conf=i
CC1CCN(C(=O)C2CCC(=O)N(Cc3ccc(Cl)cc3)C2)CC1 (stereo not given)	i	i	i	i	i	x	x	x	x	x
O=C1CCCC2=C1C(c1ccc(Cl)cc1)n1c(s/c(=C\c3ccc4ccncc4c3)c1=O)=N2 (stereo not given)	i	i	14*	i	i	x	x	x	x	x	RGS4 inh valid=42%*;M3R Ca ctr=i;RGS4 inh ctr2=196%*
O=C(Cn1ccc(C(F)(F)F)n1)N=Nc1c(O)[nH]c2ccccc12	i	i	i	i	i	x	x	x	x	x	M3R Ca ctr=i;RGS4 inh ctr2=i
COc1ccc(/C=C2\CCCC3C2=NN(C(=O)CSc2ncn[nH]2)C3c2ccc(OC)cc2)cc1 (stereo not given)	i	i	i	i	i	x	x	x	x	x	M3R Ca ctr=i;RGS4 inh ctr2=i
Clc1cccc(-c2nc(NCc3cccnc3)c3ccccc3n2)c1	i	i	i	i	i	x	x	x	x	x
CCC1S/C(=N/N=C/c2cccs2)NC1=O (stereo not given)	i	i	i	i	i	x	x	x	x	x	M3R Ca ctr=i;RGS4 inh ctr2=i
OC(CCN1CCOCC1)(c1ccc(Cl)cc1)C1CCCCC1 (stereo not given)	i	i	i	-9.8*	6.8*	93*	94*	i	i	i	MrgX1 allo conf=i
CN(CC(=O)Nc1ccccc1Cl)C(=O)c1cc(-c2cccs2)nn1-c1ccccc1	i	i	i	i	i	x	x	x	x	x
CCN(CC)CC#CC(OC)(c1ccccc1)c1ccccc1	i	i	i	-9.7*	8*	92*	88*	i	i	i	MrgX1 allo conf=i
CCOC(=O)/C(C#N)=C/c1cccc([N+](=O)[O-])c1	i	i	i	i	i	x	x	x	x	x
O=C(CCN1CCCCC1)c1ccc2c(c1)OCCO2	i	i	i	i	i	x	x	x	x	x	RGS4 inh valid=i;M3R Ca ctr=i;RGS4 inh ctr2=i
CCOC(=O)NC(=O)/C(C#N)=C(/C)N(C)C	i	i	i	i	i	x	x	x	x	x
COc1ccccc1-c1c(C#N)c(N)nc2c1CCc1ccccc1-2	i	i	i	-7.6*	12*	89*	52*	i	i	i	MrgX1 allo conf=i
C=CCn1c(SCCN2CCCC2)nc2c([nH]c3ccccc32)c1=O	i	-4.6*	i	-8.4*	i	64*	0	i	i	i	MrgX1 antag conf=i
COc1cc(OC)cc(C(=O)NC(=S)NNC(=O)[C@H]2C[C@@H]2c2ccccc2)c1	109*	i	i	-11*	i	84*	77*	i	i	110*	MrgX1 ag confirm=580%*
Cc1ccc(-c2nc3ccc([N+](=O)[O-])cc3[nH]2)cc1	i	i	i	i	i	x	x	x	x	x
COc1ccc(N2C(=O)CC(Sc3nc4ccccc4s3)C2=O)cc1 (stereo not given)	i	i	i	i	i	x	x	x	x	x
COc1ccc(C(=O)Nc2ccnn2C2CCN(C(=O)c3cnsn3)CC2)cc1	i	i	i	i	i	x	x	x	x	x
COc1cccc(OC)c1C(=O)Nc1nc(-c2ccccc2)cs1	i	i	i	i	i	x	x	x	x	x	RGS4 inh valid=i;M3R Ca ctr=i;RGS4 inh ctr2=i
Cc1cccc(N2C(=O)N3[C@@H]4c5ccccc5OC[C@@H]4[C@@H](c4ccccc4)[C@]3(C)C2=O)c1	i	i	i	i	i	x	x	x	x	x	RGS4 inh valid=i;M3R Ca ctr=i;RGS4 inh ctr2=i
COc1cccc(NC(=O)CN(C)S(=O)(=O)c2ccc3[nH]c(=O)oc3c2)c1	i	i	i	i	i	x	x	x	x	x
